High-throughput results from PubChem.
Rows were chosen to be rich in hits. Some 3% of all compounds tested hit in one or more screens of this group.
UCH37 DUB inh: human UCH37 deubiquitinating enzyme inhibition; Q9Y5K5; purified proteasome/UCH37, Ub-AMC cleavage fluorescence; inhibition, % (test concentration not listed); actives 0.33% (n = 330,000); AID 588478;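 active = mean inhibition over replicate wells above about 20%, limit read from the data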
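Signal – fluorescence, ex 355 nm, em 460 nm · System – Proteasome-bound UCH37 · Input – 0.15 nM proteasome as dispensed · Timing – 30 min preincubation with enzyme, 25 min cleavage at room temperature · Read-out basis – percent inhibition of cleavage signal versus uninhibited and no-proteasome wells · Medium – Tris-HCl pH 7.4 with ATP-MgCl2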
MEKK3 PB1 HTS: raises or lowers MEK5 binding to the human MEKK3 PB1 domain. Q99759. binding response (% of control), % at 10 µM. actives 1.4% (n = 290,000). bead-based flow cytometry, Alexa488-MEK5 binding to MEKK3; actives lie on both sides; 0 = blocked by unlabeled MEK5, 100 = vehicle;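 active = binding response more than 3 SD above or below the average of its plate-row segment, actives on both sides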;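 note: Alexa488 bead fluorescence after subtracting the streptavidin-only scavenger bead signal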
Apaf-1 inh: blocks human Apaf-1 apoptosome activity. inhibition, % at 20 µM. AID 489030. O14727. actives 0.71% (n = 330,000). reconstituted apoptosome caspase-3 activity, DEVD-Rh110 fluorescence; active = inhibition of at least 40% at 20 µM
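System – cell-free apoptosome with Apaf-1, procaspase-3 and caspase-9 · Buffer or medium – pH 7.5 Hepes buffer with CHAPS, BSA, DTT · Also added – cytochrome c with DEVD-Rh110 · Times – 30 min compound preincubation, 50 min activation, room temperature · Technique – Rh110 fluorescence intensity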
UBC13 inh: human UBC13 polyubiquitination inhibition | P61088 | UBC13 polyubiquitin chain formation, TR-FRET | inhibition, % at 20 µM | actives 0.47% (n = 330,000); in the data active = inhibition above about 45%, passing the limit was not always enough
MEKK2mut PB1 HTS: signal of MEK5 binding to mutant human MEKK2 PB1 domain. percent response, % at 10 µM. bead flow cytometry, Alexa488-MEK5 binding to MEKK2 mutant. AID 1530. actives 0.35% (n = 290,000); in the data active = percent response above about 24%, passing the limit was not always enough
MEKK2 WT-MEK5: raises or lowers MEK5 binding to wildtype human MEKK2 PB1 domain; Q9Y2U5; bead flow cytometry, Alexa488-MEK5 binding to MEKK2 WT; actives lie on both sides; binding response (% of control), % at 10 µM; actives 1.1% (n = 290,000); AID 1531; in the data active = binding response below about 67% or above about 130%
MEKK2wt confirm: raises or lowers MEK5 binding to wildtype human MEKK2, retest; shares compounds with MEKK3 PB1 HTS; bead flow cytometry, Alexa488-MEK5 binding to MEKK2 WT; actives lie on both sides; binding response (% of control), % at 10 µM; actives 2.4% (n = 5,900); in the data active = binding response below about 16% or above about 210%; inactive = in between
MEKK2mut confirm: signal of MEK5 binding to mutant human MEKK2, retest; shares compounds with MEKK3 PB1 HTS; bead flow cytometry, Alexa488-MEK5 binding to MEKK2 mutant; percent response, % at 10 µM; actives 2% (n = 5,900); in the data active = percent response mostly above about 71%, no sharp cut-off; inactive = mostly below about 38%;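 note: higher means compound restores mutant binding toward wildtype level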
MEKK3 confirm: MEKK3-MEK5 PB1 inhibition, single concentration confirmation; shares compounds with MEKK3 PB1 HTS; bead flow cytometry, Alexa488-MEK5 binding to MEKK3; stronger effect = lower value; binding response (% of control), % at 10 µM; actives 1.8% (n = 5,900); AID 1894;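 active = binding response below 72% of control, or above a set upper limit, though filed actives all read lower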
Large screens that a line does not name were inactive (follow-up assays come after a bar, where shown); [ ] = another dose, or the depositor's remark.

CCCCCCOC(=O)C[N+](C)(C)CCOC1CC2CCC1(C)C2(C)C (centres undefined)	Apaf-1 inh 52.4, UBC13 inh 54.5, MEKK2 WT-MEK5 202.0 | MEKK2wt confirm inactive | MEKK2mut confirm inactive | MEKK3 confirm inactive
O=C(/C=C/c1ccccc1[N+](=O)[O-])N1CCN(c2ccc(F)cc2)CC1	none
C[N+]1(CC(=O)NNc2c3ccccc3nc3ccccc23)CCOCC1	none
CCCCC(C(=O)NC(C)(C)C)N(Cc1ccccc1Cl)C(=O)c1snc(C(N)=O)c1N (centres undefined)	none
COc1ccc([C@H]2CC(=O)C=C(c3ccc4ccccc4c3)C2)cc1OC	none (no result: MEKK3 PB1 HTS, MEKK2mut PB1 HTS, MEKK2 WT-MEK5)
CN1CCN(CC(=O)Nc2nc(-c3c[nH]c4ccccc34)cs2)CC1	MEKK2 WT-MEK5 145 | MEKK2wt confirm inactive | MEKK2mut confirm inactive | MEKK3 confirm inactive
CCOC(=O)C1=C(COC(=O)c2ccc(OC)c(OC)c2OC)NC(=O)NC1C (centres undefined)	none (no result: MEKK3 PB1 HTS, MEKK2mut PB1 HTS, MEKK2 WT-MEK5)
CC(=O)Nc1ccc(-c2cc(C(=O)O)c3ccccc3n2)cc1	MEKK3 PB1 HTS 58[inhibitor], MEKK2 WT-MEK5 61[inhibitor] | MEKK2wt confirm inactive | MEKK2mut confirm inactive | MEKK3 confirm inactive
O=C(NCCN1CCCCCC1)c1ccc(CS(=O)(=O)c2ccc(Br)cc2)o1	MEKK2mut PB1 HTS 26.0, MEKK2 WT-MEK5 169.0 | MEKK2wt confirm inactive | MEKK2mut confirm inactive | MEKK3 confirm inactive
CCOP(=O)(OCC)c1nc(-c2ccc(Cl)cc2Cl)oc1N1CCCCC1	MEKK3 PB1 HTS 39.0[inhibitor] | MEKK2wt confirm inactive | MEKK2mut confirm inactive | MEKK3 confirm inactive
Cc1ccc(S(=O)(=O)N2CCN(CC(=O)N/N=C\C(Cl)=C\c3ccccc3)CC2)cc1	MEKK3 PB1 HTS 137 (no result: UCH37 DUB inh) | MEKK2wt confirm inactive | MEKK2mut confirm inactive | MEKK3 confirm inactive
NCCCCCCNS(=O)(=O)c1cccc2c(Cl)cccc12	MEKK2 WT-MEK5 140.0 | MEKK2wt confirm inactive | MEKK2mut confirm inactive | MEKK3 confirm inactive
O=C(O)CCCNc1c(C(=O)Nc2ccc(Cl)cc2)cc([N+](=O)[O-])cc1[N+](=O)[O-]	MEKK3 PB1 HTS 135 | MEKK2wt confirm inactive | MEKK2mut confirm inactive | MEKK3 confirm inactive
Cc1[nH]nc(SCC(=O)NCc2ccc(F)cc2)c1[N+](=O)[O-]	MEKK3 PB1 HTS 131 | MEKK2wt confirm inactive | MEKK2mut confirm inactive | MEKK3 confirm inactive
CCOC(=O)c1c(C)[nH]c(C(=O)CSc2nccc(C)n2)c1C	none
Cc1ccc([N+](=O)[O-])cc1N(CC(=O)NC1CCCC1)S(C)(=O)=O	MEKK3 PB1 HTS 73[inhibitor] | MEKK2wt confirm inactive | MEKK2mut confirm inactive | MEKK3 confirm inactive
CC(C)CNC(=O)CSc1nnc2ccccn12	MEKK3 PB1 HTS 53[inhibitor] | MEKK2wt confirm inactive | MEKK2mut confirm inactive | MEKK3 confirm inactive
O=C(COC(=O)c1cc2ccccc2cc1O)NCc1ccccc1	none (no result: MEKK3 PB1 HTS, MEKK2mut PB1 HTS, MEKK2 WT-MEK5)
Cc1ccc(NCCC(=O)c2ccc(Cl)cc2)cc1	none
O=S(=O)(Cc1ccccc1Cl)NCCc1ccc(F)cc1	none
Cc1ccc2c(c1)nnn2C1CCN(CC(=O)Nc2ccccc2N2CCOCC2)CC1	none
O=C(CNC1CCCCCC1)Nc1ccc(N2CCCC2)cc1	none (no result: UCH37 DUB inh, MEKK3 PB1 HTS, MEKK2mut PB1 HTS, MEKK2 WT-MEK5)
Cc1cc(-c2nn(-c3ccccc3F)cc2CNCCc2cnc[nH]2)c(C)s1	MEKK2 WT-MEK5 148 | MEKK2wt confirm inactive | MEKK2mut confirm inactive | MEKK3 confirm inactive
CC(=O)N1N=C(N)SC12CCCC2	none
CCCCCOc1ccc(/C(C)=N/NC2=NCCN2)cc1	MEKK2 WT-MEK5 148 (no result: UCH37 DUB inh) | MEKK2wt confirm inactive | MEKK2mut confirm inactive | MEKK3 confirm inactive
CCN(C(=O)CSc1ncccc1C(=O)Oc1cccc([N+](=O)[O-])c1)c1cccc(C)c1	MEKK3 PB1 HTS 138 | MEKK2wt confirm inactive | MEKK2mut confirm inactive | MEKK3 confirm inactive
O=C(NCc1ccco1)C1CC(c2ccc(Cl)c(Cl)c2)=NO1 (centres undefined)	MEKK3 PB1 HTS 39.0[inhibitor], MEKK2 WT-MEK5 42.0[inhibitor] | MEKK2wt confirm inactive | MEKK2mut confirm inactive | MEKK3 confirm inactive
Cc1cc2oc3ccc(NCCCN4CCOCC4)cc3c(=O)c2cc1C	MEKK2 WT-MEK5 144.0 | MEKK2wt confirm inactive | MEKK2mut confirm inactive | MEKK3 confirm inactive
C#CCn1cc(C=NNc2nc3ccccc3[nH]2)c2ccccc21	none (no result: MEKK3 PB1 HTS, Apaf-1 inh, UBC13 inh, MEKK2mut PB1 HTS, MEKK2 WT-MEK5)
CC(C)(C)c1ccc(/C=N/NC(=O)c2ccccn2)cc1	MEKK2mut PB1 HTS 86 (no result: UCH37 DUB inh, MEKK2 WT-MEK5) | MEKK2wt confirm inactive | MEKK2mut confirm inactive | MEKK3 confirm inactive
COc1ccc(SC[C@H](Cc2ccccc2)N2CC[C@@H](NC(=O)OCc3ccccc3)CCC2=O)cc1	none (no result: MEKK3 PB1 HTS, MEKK2mut PB1 HTS, MEKK2 WT-MEK5)
Cc1cc(C)c2c(n1)nn1c(NCCCN(C)C)cc(C)nc21	none
Cc1cc(C)cc(N(C(=O)c2cc3ccccc3oc2=O)C2C=CS(=O)(=O)C2)c1 (centres undefined)	MEKK3 PB1 HTS 141 | MEKK2wt confirm inactive | MEKK2mut confirm inactive | MEKK3 confirm inactive
CCOC(=O)Cn1cc(C(=O)C2CC2)c2ccccc21	MEKK3 PB1 HTS 2.0[inhibitor], MEKK2 WT-MEK5 2.0[inhibitor] | MEKK2wt confirm inactive | MEKK2mut confirm inactive | MEKK3 confirm inactive
COc1cccc(OCCOCCOc2ccc(C)cc2[N+](=O)[O-])c1	MEKK3 PB1 HTS 146 | MEKK2wt confirm inactive | MEKK2mut confirm inactive | MEKK3 confirm inactive
COc1cc(CCC(=O)OCC(=O)Nc2c(F)cccc2F)cc(OC)c1OC	none
CC(=O)c1cccc(NC(=O)CCC2CCCC2)c1	MEKK3 PB1 HTS 2.0[inhibitor], MEKK2 WT-MEK5 2.0[inhibitor] | MEKK2wt confirm inactive | MEKK2mut confirm inactive | MEKK3 confirm inactive
COc1ccc(C(=O)N2CCC(c3ccccc3)CC2)c(OC)c1OC	MEKK3 PB1 HTS 134.0 | MEKK2wt confirm inactive | MEKK2mut confirm inactive | MEKK3 confirm inactive
COc1cccc(-c2cc(C(=O)NCc3ccco3)c3ccccc3n2)c1	none
Cc1cc(-c2nn(-c3ccccc3F)cc2CN2CCC(C(N)=O)CC2)c(C)s1	none
CC(NC(=O)Nc1ccc(Cl)c(Cl)c1)C(c1ccccc1)N1CCOCC1 (centres undefined)	MEKK3 PB1 HTS 139.0 | MEKK2wt confirm inactive | MEKK2mut confirm inactive | MEKK3 confirm inactive
CCCC(=O)Nc1ccc(-c2nc3cc(C)ccc3o2)cc1	none
COc1cc2c(cc1OC)CN(C(=O)c1ccco1)CC2	MEKK3 PB1 HTS 143.0 | MEKK2wt confirm inactive | MEKK2mut confirm inactive | MEKK3 confirm inactive
